In article PMC5508592 (The New England journal of medicine, 2016):
Where two headings read alike, the source gives them in different places.

Legend:
[1] = test system: DhhCre;Nf1fl/fl model of neurofibromatosis type 1–related neurofibromas; details: cited from earlier work
[2] = assay type: in vivo
[3] = test system: neurofibromatosis type 1–related plexiform neurofibromas; test: Response evaluation by volumetric MRI analysis of plexiform neurofibroma volume; assay type: in vivo, human
[4] = test system: plexiform neurofibroma–related complications; test: Anecdotal report of amelioration of complications of plexiform neurofibroma; assay type: in vivo, human
[5] = Plasma pharmacokinetics of selumetinib in patients during cycle 1; assay type: in vivo, human
In short: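 Pediatric patients who consented received oral test compound capsules every 12 h, continuously in 28-day cycles, at 20, 25 or 30 mg per square meter (nomogram by body-surface area). Plasma was sampled in cycle 1 on day 1 before dosing and 0.5, 1, 2, 3, 5, 8, 10–12, 24 and 30–36 h after, and on day 27 before dosing. Parent and N-desmethyl metabolite were assayed; noncompartmental PK analysis.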

[6] = test system: phosphorylated extracellular signal-regulated kinase (ERK); test: Pharmacodynamics in mouse tumor samples; details: in vivo
[7] = children with low-grade gliomas; cited from earlier work
plexiform neurofibromas = details: 4 of 83 patients; phase 2 trial; cited from earlier work
[8] = 20-mg group, 7 patients with condition at baseline
[9] = 25-mg group, 3 patients with condition at baseline
[10] = 30-mg group, 3 patients with condition at baseline

O=C(NOC[C@H](O)CO)c1ccc(F)c(F)c1Nc1ccc(I)cc1F [PD0325901]
Effect on neurofibroma volume [1]: tumor shrinkage in the majority of mice

Cn1cnc2c(F)c(Nc3ccc(Br)cc3Cl)c(C(=O)NOCCO)cc21 [selumetinib]
Tolerability of 30 mg per square meter relative to maximum tolerated dose ([2]; 30 mg per square meter twice daily): exceeded the maximum tolerated dose | Maximum tolerated dose ([2]; children, oral, every 12 hours, continuous dosing in 28-day cycles, approximately 60% of the recommended adult dose): 25 mg per square meter | Dose-limiting toxic effect: cellulitis ([2]; human, in vivo): Grade 3 (2 patients) | Dose-limiting toxic effect: decreased left ventricular ejection fraction ([2]; human, in vivo): Grade 3 (1 patient) | Dose-limiting toxic effect: rash ([2]; human, in vivo): Grade 3 (1 patient) | Dose-limiting toxic effect: urticaria ([2]; human, in vivo): Grade 3 (1 patient) | Dose-limiting toxic effects in later cycles: cellulitis ([2]; human, in vivo): 1 patient | Dose-limiting toxic effects in later cycles: creatine kinase elevation ([2]; human, in vivo): 4 patients | Dose-limiting toxic effects in later cycles: oral mucositis ([2]; human, in vivo): 3 patients | Left ventricular ejection fraction after decrease ([2]; human, in vivo): 50% | Serial ophthalmologic examinations ([2]; human, in vivo): no abnormalities, with the exception of a grade 1 asymptomatic cataract at cycle 16 in 1 patient | Severity of most selumetinib-related adverse events ([2]; human, in vivo): mild (grade 1) | Treatment stopped because of dose-limiting toxic effects ([2]; human, in vivo): 1 | Effect on height or weight ([2]; in vivo): No measurable effect | Reversibility of dose-limiting toxic effects ([2]; in vivo): reversible | Partial response, documented progressive disease at enrollment ([3]; 5 of 9 patients): 56% | Partial response, no previous volumetric data available at enrollment ([3]; 6 of 7 patients): 86% | Median time free of progression ([3]; 9 patients with confirmed tumor growth before enrollment, range, 23 to 46): 26 cycles | Confirmed partial response ([3]; 17 of the 24 patients, tumor volume decrease from baseline ≥20%): 71% | Median best response (range) ([3]; 20-mg group (N = 12)): −31 (−6 to −47) % volume change from baseline | Median time to best response (range) ([3]; 20-mg group (N = 12)): 22 (5 to 42) mo | Partial response ([3]; 20-mg group (N = 12), tumor volume decrease from baseline ≥20% for at least 4 weeks): 9 (75) no. (%) | No. with response, insufficient information on progression status at entry ([3]; 20-mg group, of 4 patients): 3 | No. with response, nonprogressive disease at trial entry ([3]; 20-mg group, of 4 patients): 4 | No. with response, progressive disease at trial entry ([3]; 20-mg group, of 4 patients): 2 | Median best response (range) ([3]; 25-mg group (N = 6)): −34 (−16 to −44) % volume change from baseline | Median time to best response (range) ([3]; 25-mg group (N = 6)): 18 (9 to 22) mo | Partial response ([3]; 25-mg group (N = 6), tumor volume decrease ≥20%): 5 (83) no. (%) | No. with response, insufficient information on progression status at entry ([3]; 25-mg group, of 2 patients): 2 | No. with response, progressive disease at trial entry ([3]; 25-mg group, of 4 patients): 3 | Median best response (range) ([3]; 30-mg group (N = 6)): −19 (−13 to −34) % volume change from baseline | Median time to best response (range) ([3]; 30-mg group (N = 6)): 8 (5 to 24) mo | Partial response ([3]; 30-mg group (N = 6), tumor volume decrease ≥20%): 3 (50) no. (%) | No. with response, insufficient information on progression status at entry ([3]; 30-mg group, of 1 patient): 1 | No. with response, progressive disease at trial entry ([3]; 30-mg group, of 1 patient): 0 | No. with response, nonprogressive disease at trial entry ([3]; 30-mg group, of 4 patients): 2 | Tumor volume reduction since reinitiation at a reduced dose ([3]; Patient 7 (30-mg group)): 25% | Increase in plexiform neurofibroma volume from baseline after drug interruption ([3]; Patient 7 (30-mg group), when selumetinib was restarted): 9.6% | Median change from baseline in plexiform neurofibroma volume (best response) ([3]; all 24 patients): −31% | Range of change from baseline in plexiform neurofibroma volume (best response) ([3]; all 24 patients): −5.8 to −47% | Median time to maximum response ([3]; all patients, range, 5 to 42): 20 cycles | Partial response, tumors assessed as stable at enrollment ([3]; in vivo): 2 of 2 | Patients with partial response who maintain their response status to date ([3]; in vivo): 15 of the 17 | Median duration of partial response ([3]; range, 6 to 42): 23 cycles | Disease progression (tumor volume increase from baseline of ≥20%) ([3]; to date): No patients have had disease progression | Motor dysfunction: no. of patients with improvement ([4]; 20-mg group, 3 patients with condition at baseline): 2 | Disfigurement: no. of patients with improvement [4, 8]: 2 | Pain: no. of patients with improvement [4, 8]: 4 | Motor dysfunction: no. of patients with improvement [4, 9]: 3 | Pain: no. of patients with improvement [4, 9]: 3 | Disfigurement: no. of patients with improvement ([4]; 25-mg group, 6 patients with condition at baseline): 3 | Motor dysfunction: no. of patients with improvement [4, 10]: 0 | Pain: no. of patients with improvement [4, 10]: 1 | Disfigurement: no. of patients with improvement ([4]; 30-mg group, 5 patients with condition at baseline): 0 | Drug exposure with increasing dose ([5]; 20 to 30 mg per square meter): less than dose-proportional | Selumetinib plasma concentrations versus N-desmethyl metabolite ([5]; plasma): exceeded those of the N-desmethyl metabolite at all time points | Absorption ([5]; plasma, cycle 1, 18 patients): absorbed rapidly | Phosphorylated ERK in mouse tumor samples [6]: transient decrease | Maximum tolerated dose [7]: 25 mg per square meter

pegylated interferon alfa-2b
Patients with tumor volume decrease from baseline of at least 20% (plexiform neurofibromas): 5%
